From ChEMBL document CHEMBL4627260, “Optimisation of estrogen receptor subtype-selectivity of a 4-Aryl-4H-chromene scaffold previously identified by virtual screening” (Bioorg Med Chem, 2020)

What was measured:
[1] = Chemical stability of the compound in pH 9 phosphate buffer assessed as half life by HPLC method; assay type: physicochemical
Summary of the method: (§1)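 Stock of 5 mg compound in 10 mL mobile phase; 30 μL diluted into 1 mL phosphate buffer (pH 4, 7.4 or 9, British Pharmacopoeia). Injected immediately and sampled at 0, 5, 30, 60, 90, 120 min and 21 h. HPLC with UV detection at 254 nm, acetonitrile:water 80:20 mobile phase, 1 mL/min over 10 min.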

[2] = system: MCF7; test: Antiproliferative activity against human MCF7 cells assessed as inhibition of cell viability after 72 hrs by MTT assay; assay type: functional, cell-based; settings: MCF7, 72 h
Summary of the method: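 MCF-7 cells grown in Eagle's MEM with 10% fetal calf serum, 2 mM L-glutamine, penicillin/streptomycin and 1% non-essential amino acids. Seeded at 2.5×10^4 cells/mL, 24 h at 37 °C, 5% CO2. Dosed from ethanol stocks at 1 nM–100 μM final (vehicle 1% v/v ethanol), 72 h. MTT 1 mg/mL for 2 h in dark, DMSO solubilisation, absorbance 595 nm. Viability relative to vehicle; mean ± S.E.M., at least two experiments in triplicate.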

[3] = Stability in human plasma assessed as half life by HPLC method; assay type: ADME, cell-free
Summary of the method: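 Human blood plasma (2.0 mL) mixed with PBS containing 10% DMSO (1.6 mL) and pre-warmed to 37 °C. Compound added as 400 μL of a 1.0 mg/mL stock. Aliquots of 100 μL quenched in 900 μL acetonitrile, centrifuged and filtered. Sampled every 15 min for 1 h, then hourly to 3 h, plus 24 h. C18 reverse-phase HPLC at 25 °C, H2O:ACN:MeOH mobile phase, 1.0 mL/min.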

[4] = molecular target: T1, Estrogen receptor (Homo sapiens, UniProt P03372); test: Displacement of fluorescent estrogen ligand from recombinant human full length untagged ERalpha expressed in baculovirus infected insect cells incubated in dark for 2 hrs by Beacon single-tube fluorescent polarization assay
T1 sequence (P03372 whole entry): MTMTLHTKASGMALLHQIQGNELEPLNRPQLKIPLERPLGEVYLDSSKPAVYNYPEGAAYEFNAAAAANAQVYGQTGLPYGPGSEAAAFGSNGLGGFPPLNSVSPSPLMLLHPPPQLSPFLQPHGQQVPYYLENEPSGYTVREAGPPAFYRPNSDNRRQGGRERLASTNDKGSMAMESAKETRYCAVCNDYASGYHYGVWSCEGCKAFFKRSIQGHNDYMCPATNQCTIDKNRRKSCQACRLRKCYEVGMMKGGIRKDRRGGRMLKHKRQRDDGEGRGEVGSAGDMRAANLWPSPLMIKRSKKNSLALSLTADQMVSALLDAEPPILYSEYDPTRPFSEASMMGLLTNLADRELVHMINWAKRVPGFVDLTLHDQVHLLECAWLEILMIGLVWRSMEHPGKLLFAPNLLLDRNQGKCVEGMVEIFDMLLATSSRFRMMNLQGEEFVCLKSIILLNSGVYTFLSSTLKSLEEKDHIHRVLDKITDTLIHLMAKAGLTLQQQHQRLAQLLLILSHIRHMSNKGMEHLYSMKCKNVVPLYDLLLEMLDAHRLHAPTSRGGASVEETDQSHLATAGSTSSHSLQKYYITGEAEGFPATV

[5] = system: MCF7; test: Toxicity in human MCF7 cells assessed as cell death at 10 uM incubated for 72 hrs by LDH assay relative to control; assay type: cell-based; settings: mcf7, 72 h
Summary of the method: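 LDH release assay (CytoTox 96). MCF-7 cells seeded at 1×10^4 cells/well for 24 h, dosed with ethanol vehicle (1% v/v) and incubated 72 h. Medium mixed with substrate for 20 min at room temperature in dark, stopped, absorbance read at 490 nm. Lysis is percent of a lysis-solution control (100% lysis, 45 min); three experiments in triplicate, mean ± SEM.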

[6] = Chemical stability of the compound in pH 7.4 phosphate buffer assessed as half life by HPLC method; assay type: physicochemical; summary of the method: as §1
[7] = molecular target: Estrogen receptor beta (Homo sapiens, UniProt Q92731); test: Displacement of fluorescent estrogen ligand from recombinant human full length untagged ERbeta expressed in baculovirus infected insect cells incubated in dark for 2 hrs by Beacon single-tube fluorescent polarization assay
[8] = Chemical stability of the compound in phosphate buffer at pH 4 assessed as compound remaining after 30 mins by HPLC method; assay type: physicochemical; settings: read-out: Stability; summary of the method: as §1

Chain of Estrogen receptor beta (Q92731 whole entry): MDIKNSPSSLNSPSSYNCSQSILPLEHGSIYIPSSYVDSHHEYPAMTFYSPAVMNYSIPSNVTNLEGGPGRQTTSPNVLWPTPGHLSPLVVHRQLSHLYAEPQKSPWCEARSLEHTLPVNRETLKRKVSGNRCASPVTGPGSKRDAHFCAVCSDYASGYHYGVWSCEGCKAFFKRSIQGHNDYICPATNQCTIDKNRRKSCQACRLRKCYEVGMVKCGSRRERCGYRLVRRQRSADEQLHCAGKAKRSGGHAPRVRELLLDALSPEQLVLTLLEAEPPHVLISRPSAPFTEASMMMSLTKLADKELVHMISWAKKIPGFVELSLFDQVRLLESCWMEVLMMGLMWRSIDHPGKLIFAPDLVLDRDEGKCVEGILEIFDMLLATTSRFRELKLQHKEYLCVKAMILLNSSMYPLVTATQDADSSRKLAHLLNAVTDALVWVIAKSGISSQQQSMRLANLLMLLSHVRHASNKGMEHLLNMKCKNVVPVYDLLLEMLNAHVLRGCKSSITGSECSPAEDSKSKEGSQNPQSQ

| half-life [1] [h] | IC50 [2] [µM] | half-life [3] [h] | IC50 [4] [µM] | half-life [6] [h] | IC50 [7] [µM] | remaining at 0.5 h [8] [%] | Structure (SMILES) | Activity [5] [%] |
| --- | --- | --- | --- | --- | --- | --- | --- | --- |
| > 24 | 8.75 | > 24 | 0.02 | > 24 | 0.06 | 27 | CCOC(=O)C1=C(N)Oc2cc(O)ccc2C1c1ccc(OCCN2CCCCC2)cc1 (configuration not stated) | 0 |
| – | 2.65 | – | 0.09 | – | 0.37 | – | CC(C)(C)OC(=O)C1=C(N)Oc2cc(O)ccc2C1c1ccc(OCCN2CCCCC2)cc1 (configuration not stated) | – |
| – | 16.2 | – | 0.05 | – | 0.22 | – | COC(=O)C1=C(N)Oc2cc(O)ccc2C1c1ccc(OCCN2CCCCC2)cc1 (configuration not stated) | 0 |
| > 24 | 31.8 | > 24 | 0.03 | > 24 | 2.35 | 32 | CCCCOC(=O)C1=C(N)Oc2cc(O)ccc2C1c1ccc(OCCN2CCCCC2)cc1 (configuration not stated) | – |
| – | 35.3 | – | 14 | – | > 50 | – | N#CC1=C(N)Oc2cc(O)ccc2C1c1ccc(OCCN2CCOCC2)cc1 (configuration not stated) | 0 |
| – | 23.2 | – | 1.47 | – | 10.4 | – | N#CC1=C(N)Oc2cc(O)ccc2C1c1ccc(OCCN2CCCCC2)cc1 (configuration not stated) | – |
| – | 19.6 | – | 0.02 | – | 0.35 | – | COC(=O)C1=C(N)Oc2cc(O)ccc2C1c1ccc(OCCN2CCCC2)cc1 (configuration not stated) | 0 |
| – | 10 | – | 0.01 | – | 0.67 | – | CC(C)(C)OC(=O)C1=C(N)Oc2cc(O)ccc2C1c1ccc(OCCN2CCCC2)cc1 (configuration not stated) | – |
| – | 7.73 | – | 0.02 | – | 6.55 | – | CCCCOC(=O)C1=C(N)Oc2cc(O)ccc2C1c1ccc(OCCN2CCCC2)cc1 (configuration not stated) | – |
| – | > 50 | – | 0.89 | – | > 10 | – | N#CC1=C(N)Oc2cc(O)ccc2C1c1ccc(OCCN2CCCC2)cc1 (configuration not stated) | – |
| – | 27.3 | – | 1.41 | – | 3.1 | – | CCOC(=O)C1=C(N)Oc2cc(O)ccc2C1c1ccc(OCCN2CCCC2)cc1 (configuration not stated) | 0 |
| – | > 100 | – | 109 | – | 0.63 | – | COC(=O)C1=C(N)Oc2cc(O)ccc2C1c1ccc(OCCN2CCOCC2)cc1 (configuration not stated) | – |

The next lines start with the compound.

| Structure (SMILES) | half-life [1] [h] | IC50 [2] [µM] | half-life [3] [h] | IC50 [4] [µM] | half-life [6] [h] | IC50 [7] [µM] | remaining at 0.5 h [8] [%] | Activity [5] [%] |
| --- | --- | --- | --- | --- | --- | --- | --- | --- |
| CCOC(=O)C1=C(N)Oc2cc(O)ccc2C1c1ccc(OCc2ccccc2)cc1 (configuration not stated) | – | 4.5 | – | 40.3 | – | > 100 | – | – |
| N#CC1=C(N)Oc2cc(O)ccc2C1c1ccccc1 (configuration not stated) | – | > 100 | – | > 10 | – | 8.39 | – | – |
| CCOC(=O)C1=C(N)Oc2cc(O)ccc2C1c1ccc(OC)c(OC)c1 (configuration not stated) | – | > 100 | – | – | – | – | – | – |
| CCOC(=O)C1=C(N)Oc2cc(O)ccc2C1c1ccc(O)cc1 (configuration not stated) | – | > 100 | – | – | – | – | – | – |
| COC(=O)C1=C(N)Oc2cc(O)ccc2C1c1ccccc1 (configuration not stated) | – | 10.8 | – | 3.3 | – | 1.59 | – | – |
| COC(=O)C1=C(N)Oc2cc(O)ccc2C1c1ccc(O)cc1 (configuration not stated) | – | > 100 | – | 0.79 | – | 10 | – | – |
| CCOC(=O)C1=C(N)Oc2cc(O)ccc2C1c1ccc(OCCN2CCOCC2)cc1 (configuration not stated) | – | 18.8 | – | 0.22 | – | 2.44 | – | 0 |
| CCOC(=O)C1=C(N)Oc2cc(O)ccc2C1c1ccc(OCC)cc1 (configuration not stated) | – | > 100 | – | – | – | – | – | – |
| CC/C(=C(\c1ccccc1)c1ccc(OCCN(C)C)cc1)c1ccccc1 [TAMOXIFEN] | – | – | – | – | – | – | – | 13.4 |
| CCOC(=O)C1=C(N)Oc2cc(O)ccc2C1c1ccccc1 (configuration not stated) | – | > 100 | – | 2.36 | – | 0.61 | – | – |
